Experimental data as given in ChEMBL document CHEMBL4840361, “Phytochemical Profiling and Biological Testing of the Constituents of the Australian Plant Haemodorum brevisepalum” (2021).
Activity calls are given as the source filed them. The rule behind the calls is not given here.

Legend:
Cryptococcus neoformans = test: Antifungal activity against Cryptococcus neoformans var. grubii H99 ATCC 208821 assessed as fungal growth inhibition at 32 ug/ml measured after 3 days by resazurine dye based assay; assay type: functional, organism-based; settings: dose 32.0 µg/ml, time 3.0 day
In short: (§1)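 Screened through CO-ADD at 32 µg/mL against a panel of five bacteria and two fungi. Run in duplicate (n=2) on different plates. Activity was called when inhibition exceeded 80% with a Z-score above 2.5 in either replicate.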

Escherichia coli = test: Antibacterial activity against Escherichia coli ATCC 25922 assessed as bacterial growth inhibition at 32 ug/ml measured after 18 hrs by resazurine dye based assay; assay type: functional, organism-based; settings: dose 32.0 µg/ml; in short: as §1
Haemonchus contortus [1] = test: Anthelmintic activity against third stage larvae of Haemonchus contortus assessed as inhibition of xL3 larval motility at 20 uM measured after 72 hrs; assay type: functional, organism-based
In short: (§2)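 Exsheathed third-stage larvae (xL3s) of Haemonchus contortus, screened at 20 µM in 96-well plates holding 300 xL3s per well; testing was done at the University of Melbourne.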

Candida albicans = test: Antifungal activity against Candida albicans ATCC 90028 assessed as fungal growth inhibition at 32 ug/ml measured after 3 days by resazurine dye based assay relative to control; assay type: functional; settings: ATCC 90028, 72 h, time 3 day; in short: as §1
Haemonchus contortus [2] = test: Anthelmintic activity against third stage larvae of Haemonchus contortus assessed as inhibition of larval development at 20 uM measured after 7 days by microscopic analysis; assay type: functional, organism-based; settings: time 7.0 day; in short: as §2
Staphylococcus aureus = test: Antibacterial activity against Staphylococcus aureus MRSA ATCC 43300 assessed as bacterial growth inhibition at 32 ug/ml measured after 18 hrs by resazurine dye based assay relative to control; assay type: functional; in short: as §1

SMILES	Activity (Cryptococcus neoformans)	Activity (Escherichia coli)	Activity (Haemonchus contortus [1])	inhibition at 32 µg/mL (Candida albicans)	Activity (Haemonchus contortus [2])	inhibition at 32 µg/mL (Staphylococcus aureus)
O=C1C=Cc2cc(O[C@@H]3O[C@H](CO)[C@@H](O)[C@H](O)[C@H]3O)cc3c(-c4ccc(O)cc4)ccc1c23	inactive	inactive	inactive	29.6%	inactive	
CC(=O)OC[C@@H]1O[C@H](Oc2c(OC(C)=O)cc3c4c(ccc(-c5ccccc5)c24)C(=O)OC3)[C@@H](OC(C)=O)[C@H](OC(C)=O)[C@H]1OC(C)=O	inactive	inactive				
COc1cc2ccc(=O)c3cc(O[C@@H]4O[C@H](CO)[C@@H](O)[C@H](O)[C@H]4O)c4c5ccccc5oc1c4c23	inactive	inactive				8.1%
O=C1OC(O)c2cc(O)c(O[C@@H]3O[C@H](CO)[C@@H](O)[C@H](O)[C@H]3O)c3c(-c4ccccc4)ccc1c23 (mixture of isomers)	inactive	inactive	inactive		inactive	
COC(=O)c1ccc(-c2ccccc2)c2c1C(=O)C=C(OC)C2=O	inactive	inactive				
O=C1C(O)=Cc2ccc(O[C@@H]3O[C@H](CO)[C@@H](O)[C@H](O)[C@H]3O)c3cc(-c4ccccc4O)cc1c23	inactive	inactive	inactive		inactive	
COC1=Cc2cc(OC)c(O[C@@H]3O[C@H](CO)[C@@H](O)[C@H](O)[C@H]3O[C@@H]3O[C@H](COC(=O)/C=C/c4ccc(O)c(O)c4)[C@@H](O)[C@H](O)[C@H]3O)c3c(-c4ccccc4)ccc(c23)C1=O	inactive	inactive	inactive		inactive	
O=c1c(O[C@@H]2O[C@H](CO)[C@@H](O)[C@H](O)[C@H]2O)c(-c2ccc(O)c(O)c2)oc2cc(O)cc(O)c12	inactive	inactive				
O=c1c(O[C@@H]2O[C@H](CO[C@@H]3O[C@H](CO)[C@@H](O)[C@H](O)[C@H]3O)[C@@H](O)[C@H](O)[C@H]2O)c(-c2ccc(O)c(O)c2)oc2cc(O)cc(O)c12	inactive	inactive				
COc1cc2ccc(=O)c3ccc4c5ccccc5oc1c4c23	inactive	inactive				58.4%
O=C1OCc2cc(O)c(O[C@@H]3O[C@H](CO)[C@@H](O)[C@H](O)[C@H]3O)c3c(-c4ccccc4)ccc1c23	inactive	inactive	inactive		inactive	
O=C1C=Cc2cc(O)c(O[C@@H]3O[C@H](CO)[C@@H](O)[C@H](O)[C@H]3O)c3cc(-c4ccccc4O)cc1c23	inactive	inactive	inactive	38.7%	inactive	
O=C1OC(C(=O)O)c2cc(O)c(O[C@H]3O[C@@H](CO)[C@H](O)[C@@H](O)[C@@H]3O)c3c(-c4ccccc4)ccc1c23 (mixture of isomers)	inactive	inactive				
O=C1C(O)=Cc2cc(O[C@@H]3O[C@H](CO[C@@H]4O[C@H](CO)[C@@H](O)[C@H](O)[C@H]4O)[C@@H](O)[C@H](O)[C@H]3O)cc3c(-c4ccc(O)c(O)c4)ccc1c23	inactive	inactive	inactive		inactive	
